Paper PMC12417823 (Neuro-Oncology, 2025)

Legend:
[1] = tested on: CRY1/CRY2; settings: cited from earlier work
[2] = tested on: Per2::Luc reporter in Cry1 knockout fibroblasts; assay: Per2::Luc repression assay; format: cell-based, mice; settings: Cry1 knockout cells
Procedure, shortened: (§1)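 Mouse fibroblasts carrying a Per2::Luc knock-in reporter (wild type, Cry1/Cry2 double, Cry1 or Cry2 knockout) grown 2 days to confluency in 384-well plates, then given test compound dilution series (final 0.7% DMSO). After 2 days, medium replaced with BrightGlo and luminescence read. Change is relative to DMSO control, n = 3–4 biological samples. IC50 from sigmoidal dose–response fit.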

[3] = tested on: Per2::Luc reporter in Cry2 knockout fibroblasts; assay: Per2::Luc repression assay; format: cell-based, mice; settings: Cry2 knockout cells, compared to wild type
Procedure, shortened: as §1

SMILES | CRY isoform selectivity [1] | repression of Per2::Luc reporter activity [2] | repression of Per2::Luc reporter activity [3]
CS(=O)(=O)N(Cc1ccco1)CC(O)Cn1c2ccccc2c2ccccc21 (stereo not drawn) [KL001] | does not display a CRY isoform selectivity | less effective than intact cells | –
O=C1NCCN1CC(O)Cn1c2ccc(F)cc2c2cc(F)ccc21 (stereo not drawn) [SHP656] | selective for CRY2 | – | reduced overall repression
O=C1NCCN1C[C@H](O)Cn1c2ccc(F)cc2c2cc(F)ccc21 [SHP1703] | selective for CRY2 | – | reduced overall repression
